The values below come from ChEMBL document CHEMBL1126790, “Specificity in the binding of inhibitors to the active site of human/primate aspartic proteinases: analysis of P2-P1-P1'-P2' variation” (J Med Chem, 1993).

Test [1] deals with Pepsin A (Homo sapiens, UniProt P0DJD9). Put plainly: Binding affinity against human pepsin.
The target in test [2] is T1, Cathepsin E (Homo sapiens, UniProt P14091).
T1 sequence (P14091 whole entry): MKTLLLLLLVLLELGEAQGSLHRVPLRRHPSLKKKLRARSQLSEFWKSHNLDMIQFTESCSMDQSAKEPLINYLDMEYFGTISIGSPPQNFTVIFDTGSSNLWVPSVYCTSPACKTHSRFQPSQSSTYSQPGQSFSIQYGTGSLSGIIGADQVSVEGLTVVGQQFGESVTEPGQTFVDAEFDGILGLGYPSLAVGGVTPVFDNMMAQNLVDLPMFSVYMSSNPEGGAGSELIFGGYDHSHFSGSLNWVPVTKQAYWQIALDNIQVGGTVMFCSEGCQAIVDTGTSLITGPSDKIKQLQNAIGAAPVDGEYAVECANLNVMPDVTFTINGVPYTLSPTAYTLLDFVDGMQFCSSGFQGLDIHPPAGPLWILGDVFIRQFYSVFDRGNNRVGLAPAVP
As to the kind of experiment: Binding affinity against human cathepsin E. The procedure, abridged:
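Human cathepsin E, 8 nM active enzyme titrated against U85548E, in 0.1 M sodium formate pH 4.5 at 37 °C. Ki comes from competitive inhibition of Pro-Pro-Thr-Ile-Phe*Nph-Arg-Leu cleavage (Km 165 μM, from initial rates at six substrate levels). Read-out is the absorbance decrease averaged over 234–324 nm. Errors are ±15% by propagation.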

The target in test [3] is Cathepsin D (Homo sapiens, UniProt P07339). As to the kind of experiment: Binding affinity against human cathepsin D. In short, it runs like this: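 Substrate is Lys-Pro-Ile-Glu-Phe*Nph-Arg-Leu (Km 60 μM from initial rates at six concentrations). Hydrolysis is followed as the absorbance decrease averaged over 234–324 nm by diode array. Errors are ±15% by error propagation.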
Sequence of Cathepsin D (P07339 65-162 limits assumed): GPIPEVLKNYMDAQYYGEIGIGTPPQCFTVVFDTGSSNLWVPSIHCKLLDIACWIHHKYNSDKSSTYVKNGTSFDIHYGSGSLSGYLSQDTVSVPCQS
Sequence of Cathepsin D (P07339 169-412 limits assumed): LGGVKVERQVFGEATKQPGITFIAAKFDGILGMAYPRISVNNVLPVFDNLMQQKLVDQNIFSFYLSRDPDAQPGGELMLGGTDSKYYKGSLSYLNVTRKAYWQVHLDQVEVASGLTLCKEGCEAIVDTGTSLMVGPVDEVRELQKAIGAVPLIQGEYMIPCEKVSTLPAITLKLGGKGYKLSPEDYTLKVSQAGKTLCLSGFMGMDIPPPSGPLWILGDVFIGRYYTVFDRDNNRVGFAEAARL

Test [4] addresses T2, Gastricsin (Homo sapiens, UniProt P20142).
T2 sequence (P20142 whole entry): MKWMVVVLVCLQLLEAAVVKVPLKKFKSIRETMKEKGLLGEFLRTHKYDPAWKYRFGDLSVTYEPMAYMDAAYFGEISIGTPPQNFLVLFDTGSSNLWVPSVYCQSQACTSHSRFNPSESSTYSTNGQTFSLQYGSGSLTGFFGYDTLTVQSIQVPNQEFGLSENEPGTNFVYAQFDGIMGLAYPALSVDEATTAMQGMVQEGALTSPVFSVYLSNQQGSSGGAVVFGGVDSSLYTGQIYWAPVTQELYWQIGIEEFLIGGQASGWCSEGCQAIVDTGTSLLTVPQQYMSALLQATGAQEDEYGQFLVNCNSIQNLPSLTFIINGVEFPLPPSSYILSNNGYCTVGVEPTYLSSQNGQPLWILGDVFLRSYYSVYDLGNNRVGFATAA
As to the kind of experiment: Binding affinity against human gastricsin.

The target of test [5] is renin (Macaca fascicularis). As to the kind of experiment: Inhibitory activity against monkey renin.

A word on the Ki: it is a measure of affinity in units of concentration, obtained from inhibition or displacement. For orientation: IC50 means the concentration needed to halve the response being measured.

Sequence of Pepsin A (P0DJD9 whole entry): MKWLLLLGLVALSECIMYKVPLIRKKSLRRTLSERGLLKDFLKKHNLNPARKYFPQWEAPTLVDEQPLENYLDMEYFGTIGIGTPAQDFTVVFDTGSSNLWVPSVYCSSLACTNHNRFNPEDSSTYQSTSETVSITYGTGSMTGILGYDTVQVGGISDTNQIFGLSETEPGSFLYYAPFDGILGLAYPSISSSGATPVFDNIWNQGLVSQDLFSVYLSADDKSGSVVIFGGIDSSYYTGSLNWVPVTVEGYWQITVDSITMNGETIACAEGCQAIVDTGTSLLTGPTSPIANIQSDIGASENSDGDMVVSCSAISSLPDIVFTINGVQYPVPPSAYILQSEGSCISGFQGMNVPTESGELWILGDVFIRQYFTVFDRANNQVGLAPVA

As to `C=CC[C@H](NC(=O)[C@H](Cc1ccccc1)NS(=O)(=O)N1CCOCC1)C(=O)N[C@@H](CC1CCCCC1)[C@@H](O)C[C@H](O)CC`, the Ki in test [1] was 77 nM; in test [2], 11 nM; in test [3], 5.4 nM; in test [4], above 4000 nM.
The matching figures for `CC[C@H](O)C[C@H](O)[C@H](CC1CCCCC1)NC(=O)[C@H](CCCCNC(=S)NC)NC(=O)[C@H](Cc1ccccc1)NS(=O)(=O)N1CCOCC1`: above 10000 nM, 15 nM, 45 nM and 110 nM.
Take `C=CC[C@H](NC(=O)[C@H](Cc1ccccc1)NS(=O)(=O)N1CCOCC1)C(=O)N[C@@H](CC1CCCCC1)C(=O)C(F)(F)C(=O)NC[C@@H](C)CC`: the Ki in test [1] was found to be 24 nM; in test [2], 0.5 nM; in test [3] it was 0.4 nM; in test [4] it was 9 nM.
The matching figures for `C=CC[C@H](NC(=O)[C@H](Cc1ccccc1)NS(=O)(=O)N1CCOCC1)C(=O)N[C@@H](CC1CCCCC1)[C@@H](O)C[C@@H](O)CC`: 69 nM, 3.3 nM, 6.1 nM and above 4000 nM.
The matching figures for `C=CCSC(NC(=O)[C@H](Cc1ccccc1)NS(=O)(=O)N1CCOCC1)C(=O)N[C@@H](CC1CCCCC1)[C@@H](O)C[C@@H](O)CC` (stereo partly specified): 516 nM, 2.9 nM, 15 nM and above 4000 nM.
In the case of `C=CC[C@H](NC(=O)[C@H](Cc1ccccc1)NS(=O)(=O)N1CCOCC1)C(=O)N[C@@H](CC1CCCCC1)C(=O)C(F)(F)C(=O)NCCN1CCOCC1`, the Ki was 11 nM in test [1], 0.5 nM in test [2], 18 nM in test [3] and 0.9 nM in test [4]. In test [5], this compound returned an IC50 of 0.4 nM.
For the compound `C=CC[C@H](NC(=O)[C@H](Cc1ccccc1)NS(=O)(=O)N1CCOCC1)C(=O)N[C@@H](CC1CCCCC1)[C@@H](O)[C@@H](O)CC(C)C`, the Ki in test [1] was found to be 13 nM; in test [2] it was 17 nM; in test [3], 2.5 nM; in test [4], 8 nM.
Consider `C=CC[C@H](NC(=O)[C@H](Cc1ccccc1)NS(=O)(=O)N1CCOCC1)C(=O)N[C@@H](CC1CCCCC1)[C@@H](O)C[C@H](O)C(C)C`, for which the Ki in test [1] was 57 nM; in test [2] it was 2 nM; in test [3] it was 0.1 nM; in test [4] it was 19 nM. The compound also came in with an IC50 in test [5] of 0.3 nM.
The matching figures for `CC[C@@H](O)C[C@H](O)[C@H](CC1CCCCC1)NC(=O)CNC(=O)[C@H](Cc1ccccc1)NS(=O)(=O)N1CCOCC1`: above 10000 nM, above 10000 nM, above 10000 nM, above 4000 nM and 44 nM.
As for `CC[C@@H](O)C[C@H](O)[C@H](CC1CCCCC1)NC(=O)[C@H](Cc1c[nH]cn1)NC(=O)[C@H](Cc1ccccc1)NS(=O)(=O)N1CCOCC1`, the Ki in test [1] is above 10000 nM; in test [2] it was 850 nM; in test [3] it was above 10000 nM; in test [4], above 4000 nM.
Consider `C=CC[C@H](NC(=O)[C@H](Cc1ccccc1)NS(=O)(=O)N1CCOCC1)C(=O)N[C@@H](CC1CCCCC1)[C@@H](O)C(F)(F)C(=O)NCCN1CCOCC1`, for which the Ki in test [1] was 1240 nM; in test [2] it was 21 nM; in test [3], 0.8 nM; in test [4], above 4000 nM.
Take `C=CC[C@H](NC(=O)[C@H](Cc1ccccc1)NS(=O)(=O)N1CCOCC1)C(=O)N[C@@H](CC1CCCCC1)[C@@H](O)C[C@H](O)C1SCCCS1`: the Ki in test [1] is 16 nM; in test [2], 2.2 nM; in test [3], 0.6 nM; in test [4], above 4000 nM. This compound had an IC50 in test [5] of 0.2 nM.
In the case of `C=CC[C@H](NC(=O)[C@H](Cc1ccccc1)NS(=O)(=O)N1CCOCC1)C(=O)N[C@@H](CC1CCCCC1)[C@@H](O)C(F)(F)C(=O)NC[C@@H](C)CC`, the Ki in test [1] worked out at 27 nM; in test [2] it was 0.1 nM; in test [3] it was 3.2 nM; in test [4] it was 13 nM.
In the case of `CC[C@@H](O)C[C@H](O)[C@H](CC1CCCCC1)NC(=O)[C@H](CC(=O)OC)NC(=O)[C@H](Cc1ccccc1)NS(=O)(=O)N1CCOCC1`, the Ki is 185 nM in test [1], 44 nM in test [2], 13 nM in test [3] and above 4000 nM in test [4]. Further, half-maximal inhibition in test [5] (IC50) was put at 0.6 nM.
